# From ChEMBL document CHEMBL5136969, “A niclosamide-tobramycin hybrid adjuvant potentiates cefiderocol against P. aeruginosa” (2021)
# Active and inactive are the calls of the source.
# Assays:
# Pseudomonas aeruginosa [1] = assay: Potentiation of cefotaxime-induced antibiotic activity against Pseudomonas aeruginosa PAO1 assessed as MIC fold reduction at 8 ug/ml after 18 hrs by microbroth dilution method; assay type: functional; conditions: dose 8 µg/ml
# How it was run: (§1)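 Adjuvant held at a fixed 8 μg/mL while the antibiotic was 2-fold serially diluted in Mueller-Hinton broth (MHB), per CLSI microbroth dilution. Overnight cultures were adjusted in saline to 0.5 McFarland, then diluted 1:50 in MHB to about 5 × 10^5 CFU/mL final, and incubated 18 h at 37 °C. MIC was the lowest concentration with no visible turbidity, confirmed at 590 nm. Fold potentiation = MIC alone / MIC with adjuvant.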
# Escherichia coli [2] = assay: Potentiation of cefiderocol-induced antibiotic activity against Escherichia coli ATCC 25922 assessed as MIC fold reduction at 8 ug/ml after 18 hrs by microbroth dilution method; assay type: functional; conditions: dose 8 µg/ml
# How it was run: (§2)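 Initial screen in MHB using a fixed 8 μg mL−1 of adjuvant combined with each antibiotic under 2-fold dilution. Broth microdilution used about 5 × 10^5 CFU/mL at 37 °C for 18 h, with visible turbidity read and confirmed at 590 nm. Fold-potentiation = antibiotic MIC alone ÷ antibiotic MIC with adjuvant.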
# Acinetobacter baumannii [3] = assay: Potentiation of aztreonam-induced antibiotic activity against Acinetobacter baumannii ATCC 17978 assessed as MIC fold reduction at 8 ug/ml after 18 hrs by microbroth dilution method; assay type: functional; conditions: dose 8 µg/ml; how it was run: as §2
# Escherichia coli [4] = assay: Potentiation of rifampicin-induced antibiotic activity against Escherichia coli ATCC 25922 assessed as MIC fold reduction at 8 ug/ml after 18 hrs by microbroth dilution method; assay type: functional; conditions: dose 8 µg/ml
# Escherichia coli [5] = assay: Potentiation of chloamphenicol-induced antibiotic activity against Escherichia coli ATCC 25922 assessed as MIC fold reduction at 8 ug/ml after 18 hrs by microbroth dilution method; assay type: functional; conditions: dose 8 µg/ml; how it was run: as §1
# Pseudomonas aeruginosa [6] = assay: Potentiation of novobiocin-induced antibiotic activity against Pseudomonas aeruginosa PAO1 assessed as MIC fold reduction at 8 ug/ml after 18 hrs by microbroth dilution method; assay type: functional; conditions: dose 8 µg/ml
# Escherichia coli [7] = assay: Potentiation of fosfomycin-induced antibiotic activity against Escherichia coli ATCC 25922 assessed as MIC fold reduction at 8 ug/ml after 18 hrs by microbroth dilution method; assay type: functional; conditions: dose 8 µg/ml; how it was run: as §1
# Acinetobacter baumannii [8] = assay: Potentiation of cotrimoxazole-induced antibiotic activity against Acinetobacter baumannii ATCC 17978 assessed as MIC fold reduction at 8 ug/ml after 18 hrs by microbroth dilution method; assay type: functional; conditions: dose 8 µg/ml; how it was run: as §1
# Pseudomonas aeruginosa [9] = assay: Potentiation of cefotaxime-induced antibiotic activity against MDR clinical isolate Pseudomonas aeruginosa PA264 assessed as MIC fold reduction at 8 ug/ml after 18 hrs by microbroth dilution method; assay type: functional, organism-based; conditions: dose 8.0 µg/ml; how it was run: as §1
# Pseudomonas aeruginosa [10] = assay: Potentiation of cefiderocol-induced antibiotic activity against MDR clinical isolate Pseudomonas aeruginosa PA259 assessed as MIC fold reduction at 8 ug/ml after 18 hrs by microbroth dilution method; assay type: functional, organism-based; conditions: dose 8.0 µg/ml; how it was run: as §2
# Pseudomonas aeruginosa [11] = assay: Potentiation of cefiderocol-induced antibiotic activity against MDR clinical isolate Pseudomonas aeruginosa PA264 assessed as MIC fold reduction at 8 ug/ml after 18 hrs by microbroth dilution method; assay type: functional, organism-based; conditions: dose 8.0 µg/ml; how it was run: as §2
# Pseudomonas aeruginosa [12] = assay: Antibacterial activity against […] Pseudomonas aeruginosa PAO1 assessed as reduction in bacterial growth after 18 hrs by microbroth dilution method; assay type: functional
# How it was run: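 Broth microdilution per CLSI in Mueller-Hinton broth (MHB). Overnight cultures were adjusted to 0.5 McFarland in saline, diluted 1:50 in MHB, and added at about 5 × 10^5 CFU/mL final to equal volumes of 2-fold serial dilutions of agent. Incubation was 18 h at 37 °C. MIC was the lowest concentration with no visible turbidity, confirmed by absorbance at 590 nm.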
# Pseudomonas aeruginosa [13] = assay: Antibacterial activity against MDR clinical isolate Pseudomonas aeruginosa PA262 assessed as reduction in bacterial growth after 18 hrs by microbroth dilution method; assay type: functional
# How it was run: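 CLSI broth microdilution. Overnight cultures were adjusted in saline to 0.5 McFarland, diluted 1:50 in Mueller-Hinton broth (MHB), and inoculated at about 5 × 10^5 CFU/mL. Agents were 2-fold serially diluted in MHB, mixed 1:1 with inoculum, and held at 37 °C for 18 h. MIC was the lowest concentration with no visible turbidity, confirmed at 590 nm.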
# Pseudomonas aeruginosa [14] = assay: Antibacterial activity against MDR clinical isolate Pseudomonas aeruginosa PA259 assessed as reduction in bacterial growth after 18 hrs in presence of cefiderocol by microbroth dilution method; assay type: functional
# How it was run: (§3)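 Checkerboard in MHB. Cefiderocol was 2-fold serially diluted along one axis and the adjuvant along the other. Inoculum was prepared from 0.5 McFarland saline suspensions diluted 1:50 in MHB, giving about 5 × 10^5 CFU/mL final. Plates ran 18 h at 37 °C, with turbidity confirmed at 590 nm. FIC = combination MIC ÷ MIC alone for each agent, and FIC index = sum of both. Interpretation: ≤0.5 synergy, >0.5–4 additive, >4 antagonism.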
# Pseudomonas aeruginosa [15] = assay: Antibacterial activity against […] Pseudomonas aeruginosa PAO1 assessed as potentiation of cefiderocol antibacterial activity by measuring FIC index after 18 hrs by microbroth dilution method; assay type: functional; how it was run: as §3
# Pseudomonas aeruginosa [16] = assay: Antibacterial activity against MDR clinical isolate Pseudomonas aeruginosa PA88949 assessed as potentiation of cefiderocol antibacterial activity by measuring FIC index after 18 hrs by microbroth dilution method; assay type: functional
# How it was run: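 Checkerboard in MHB (iron-replete, not iron-depleted CAMHB). Cefiderocol was 2-fold serially diluted along one axis and the adjuvant along the other. Inoculum was 0.5 McFarland diluted 1:50, about 5 × 10^5 CFU/mL final. Incubation was 18 h at 37 °C, with turbidity read visually and confirmed at 590 nm. FIC was the MIC in combination over the MIC alone for each agent, and the FIC index was their sum. Cut-offs were ≤0.5 synergy, >0.5–4 additive, >4 antagonism.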
# Acinetobacter baumannii [17] = assay: Antibacterial activity against Acinetobacter baumannii LAC-4 assessed as reduction in bacterial growth after 18 hrs by microbroth dilution method; assay type: functional
# How it was run: (§4)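 CLSI microbroth dilution in MHB. Overnight cultures were adjusted to 0.5 McFarland in saline, diluted 1:50, and inoculated at about 5 × 10^5 CFU/mL. Agents were 2-fold serially diluted and incubated 18 h at 37 °C. MIC is the lowest concentration without visible turbidity, confirmed by absorbance at 590 nm. Medium with and without cells served as controls.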
# Acinetobacter baumannii [18] = assay: Antibacterial activity against Acinetobacter baumannii AB031 assessed as potentiation of cefiderocol antibacterial activity by measuring FIC after 18 hrs by microbroth dilution method; assay type: functional
# How it was run: (§5)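 Checkerboard in Mueller-Hinton broth: cefiderocol 2-fold diluted on one axis, adjuvant 2-fold on the other. Overnight cultures were adjusted to 0.5 McFarland in saline, diluted 1:50 in MHB, and inoculated at about 5 × 10^5 CFU/mL. Incubation was 18 h at 37 °C. Turbidity was read visually and confirmed at 590 nm. FIC index = FIC of antibiotic + FIC of adjuvant; ≤0.5 synergy, >4 antagonism.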
# Acinetobacter baumannii [19] = assay: Antibacterial activity against Acinetobacter baumannii AB92247 assessed as potentiation of cefiderocol antibacterial activity by measuring FIC after 18 hrs by microbroth dilution method; assay type: functional; how it was run: as §5
# Escherichia coli [20] = assay: Antibacterial activity against Escherichia coli 94393 assessed as reduction in bacterial growth after 18 hrs by microbroth dilution method; assay type: functional; how it was run: as §4
# Escherichia coli [21] = assay: Antibacterial activity against Escherichia coli 107115 assessed as potentiation of cefiderocol antibacterial activity by measuring FIC after 18 hrs by microbroth dilution method; assay type: functional; how it was run: as §5
# Enterobacter cloacae = assay: Antibacterial activity against Enterobacter cloacae 117029 assessed as potentiation of cefiderocol antibacterial activity by measuring FIC after 18 hrs by microbroth dilution method; assay type: functional; how it was run: as §5
smiles,measurement,setting,value
NC[C@H]1O[C@H](O[C@H]2[C@H](OCCCCc3cn(-c4ccc(NC(=O)c5cc(Cl)ccc5O)cc4)nn3)[C@@H](O[C@H]3O[C@H](CO)[C@@H](O)[C@H](N)[C@H]3O)[C@H](N)C[C@@H]2N)[C@H](N)C[C@@H]1O,fold change (FC),Pseudomonas aeruginosa [1],4
same,fold change (FC),Escherichia coli [2],4
same,fold change (FC),Acinetobacter baumannii [3],4
same,fold change (FC),Escherichia coli [4],4
same,fold change (FC),Escherichia coli [5],4
same,fold change (FC),Pseudomonas aeruginosa [6],4
same,fold change (FC),Escherichia coli [7],4
same,fold change (FC),Acinetobacter baumannii [8],4
same,Activity,Pseudomonas aeruginosa [9],Active
same,Activity,Pseudomonas aeruginosa [10],Active
same,Activity,Pseudomonas aeruginosa [11],Active
same,MIC,Pseudomonas aeruginosa [12],64 µg/mL
same,MIC,Pseudomonas aeruginosa [13],> 128 µg/mL
same,MIC,Pseudomonas aeruginosa [14],4 µg/mL
same,FIC,Pseudomonas aeruginosa [15],0.258
same,FIC,Pseudomonas aeruginosa [16],1
same,MIC,Acinetobacter baumannii [17],> 128 µg/mL
same,FIC,Acinetobacter baumannii [18],0.5
same,FIC,Acinetobacter baumannii [19],0.5
same,MIC,Escherichia coli [20],> 128 µg/mL
same,FIC,Escherichia coli [21],0.5
same,FIC,Enterobacter cloacae,0.5
